Compounds with a hit are over-represented: about 2.2% of the library has one in this group of screens.
SMARCA2 activ = increases SMARCA2 function in MMTV reporter cells; MG213 cells, MMTV-luciferase reporter, dexamethasone, overnight; activation, % at 9.1 µM; 1% of 370,000 active; AID 652017; in the data active means activation above about 7.8%
NR2E3 ag-1 = activates human photoreceptor nuclear receptor NR2E3. inhibition of corepressor binding, % at 4.78 µM. GST-NR2E3/biotin-RetCOR TR-FRET, 1536-well. 0.12% of 320,000 active. Q9Y5X4. AID 2300;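 active means percent inhibition above the cutoff of mean plus 3 SD of all tested compounds, set per screening campaign, cut at about 20% in these data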
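Format: 1536-well format; test system: GST-NR2E3 and biotin-RetCOR proteins; read-out basis: percent inhibition of TR-FRET ratio; timing: 5 h incubation at 4 °C; detection: time-resolved FRET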
NR2F2 inh = inhibitors of human COUP-TFII (NR2F2) | inhibition, % at 8.6 µM | HEK293T NGFI-A luciferase reporter, luminescence | 0.7% of 370,000 active;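 active means inhibition above a per-plate cutoff, mean inhibition of test wells between control levels plus 3 SD, cut at about 38% in these data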;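 further: cells cotransfected with COUP-TFII expression vector driving the NGFI-A reporter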
Target sequence (P24468 whole entry, looked up): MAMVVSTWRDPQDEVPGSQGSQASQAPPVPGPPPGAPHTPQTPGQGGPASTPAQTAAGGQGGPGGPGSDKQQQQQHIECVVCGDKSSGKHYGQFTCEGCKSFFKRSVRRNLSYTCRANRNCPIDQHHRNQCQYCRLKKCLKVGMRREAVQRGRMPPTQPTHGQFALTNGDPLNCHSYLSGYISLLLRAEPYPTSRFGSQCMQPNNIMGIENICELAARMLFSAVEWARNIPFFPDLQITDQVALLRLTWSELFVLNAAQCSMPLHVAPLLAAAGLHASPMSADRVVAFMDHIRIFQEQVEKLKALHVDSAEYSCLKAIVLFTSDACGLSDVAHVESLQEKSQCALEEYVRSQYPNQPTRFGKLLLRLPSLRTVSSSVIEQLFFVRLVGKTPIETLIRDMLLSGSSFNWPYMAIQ
NR2E3 ag-2 = agonists of human NR2E3 nuclear receptor; Q9Y5X4; CHO-S Gal4-NCOR/VP16-NR2E3 two-hybrid, luciferase; inhibition of corepressor binding, % at 3.98 µM; 0.35% of 360,000 active; AID 602229;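 active means inhibition above the mean of all tested compounds plus 3 SD, cut at about 70% in these data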;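 further: higher means lower luciferase signal from less NR2E3 corepressor binding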
GalR3 antagonist = blocks the human galanin receptor 3. O60755. HEK293 GalR3-CNG cAMP membrane potential fluorescence; galR3 body fused to GalR1 C-terminus. inhibition, % at 3 µM. 0.44% of 360,000 active;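 active means inhibition above the screen-wide average plus 3 SD, cut at about 13% in these data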;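 further: forskolin and galanin both at EC90 stimulate the cells; cAMP rise reported by CNG channel membrane potential dye signal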
Target sequence (O60755 1-299 limits assumed): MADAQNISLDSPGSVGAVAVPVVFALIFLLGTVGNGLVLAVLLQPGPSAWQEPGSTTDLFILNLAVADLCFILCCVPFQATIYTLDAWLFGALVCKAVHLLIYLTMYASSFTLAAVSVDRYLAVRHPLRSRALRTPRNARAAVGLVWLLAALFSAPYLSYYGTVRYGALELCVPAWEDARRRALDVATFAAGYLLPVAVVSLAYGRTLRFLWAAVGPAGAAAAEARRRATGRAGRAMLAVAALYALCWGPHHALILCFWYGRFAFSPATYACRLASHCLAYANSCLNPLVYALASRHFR
SMARCA2 conf = SMARCA2 activation, confirmation screen | shares compounds with SMARCA2 activ | 30% of 3,500 active | MG213 cells, MMTV-luciferase with dexamethasone, luminescence, overnight; MG213 cells expressing E1A, Rb sequestered; DMSO wells 0%, reference activator 100% | AID 652260 | activation, % at 9.1 µM;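 active means activation above its plate's cutoff, the mean activation of tested wells plus 3 SD, cut at about 7.9% in these data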
GAL4-VP16 Luc = counter-screen for SMARCA2 activators: GAL4-VP16 luciferase reporter activation; AID 686939; 41% of 3,500 active; activation, % at 9.1 µM; HEK293 GAL4-VP16 pG5luc reporter, luciferase luminescence; scaled: DMSO wells 0%, SAHA wells 100%; shares compounds with SMARCA2 activ;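 active means activation above the solvent-only control well mean plus 3 SD, averaged across control plates, cut at about 5.2% in these data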
Of the large screens only hits and unclear results are named; the others gave an inactive call (follow-up assays come after a bar, where shown).

O=C(COC(=O)c1c(F)cccc1F)Nc1ccc2[nH]c(=O)[nH]c2c1	none
c1ccc(CNc2nc(-c3cccnc3)nc3ccccc23)cc1	none (no result: NR2E3 ag-1)
COC(=O)CCC1NC(=O)C(Cc2c[nH]c3ccccc23)NC(=O)C2CC(=O)OC(C)C(NC(=O)C(C)NC(=O)C3CCCN3C(=O)C3CCCN3C(=O)C(C)NC(C)=O)C(=O)NC(CC(C)C)C(=O)NC(CCCCNC(=O)CCC(C(=O)NC(Cc3ccc(O)cc3)C(=O)O)NC1=O)C(=O)NC(Cc1c[nH]c3ccccc13)C(=O)N1CCCC1C(=O)NC(CO)C(=O)N2 (stereo not drawn)	none (no result: NR2E3 ag-1, NR2E3 ag-2, GalR3 antagonist)
O=C(c1cscn1)N1CCC(Oc2cccnc2)CC1	none (no result: NR2E3 ag-1, NR2E3 ag-2, GalR3 antagonist)
O=C(NCc1ccccc1)C(c1ccco1)N1CCN(CCN2CCOCC2)CC1 (stereo not drawn)	none (no result: NR2E3 ag-1, NR2E3 ag-2)
CCN(Cc1cccs1)c1ncnc2ccc(-c3ccc4c(c3)OCO4)cc12	none (no result: SMARCA2 activ, NR2E3 ag-1, NR2E3 ag-2, GalR3 antagonist)
CCOc1ccc(C(=O)NCC(C)CN(C)C)cc1OCC (stereo not drawn)	SMARCA2 activ 9.4 | SMARCA2 conf inactive | GAL4-VP16 Luc inactive
O=C1OC(/C(=C\Nc2ccc(F)cc2F)[N+](=O)[O-])c2ccccc21 (stereo not drawn)	SMARCA2 activ 13 | SMARCA2 conf inactive | GAL4-VP16 Luc inactive
Cc1ccc2c(c1)C1CS(=O)(=O)N(CCc3ccccc3)CN1C2 (stereo not drawn)	none (no result: NR2E3 ag-1, NR2E3 ag-2, GalR3 antagonist)
N/C(=N\NS(=O)(=O)c1ccccc1)c1ccccn1	none
O=C(CNC(=O)c1ccc(F)cc1)NCc1ccccn1	none
Cc1cc2nc(-c3ccc(SCC(=O)N4CCOCC4)nc3)[nH]c2cc1C	none
O=C(Cn1nnc(-c2ccc(N3CCOCC3)cc2)n1)c1cccc(F)c1	none (no result: NR2E3 ag-1, NR2E3 ag-2, GalR3 antagonist)
C[C@@H]1CN([C@@H](C)CO)C(=O)CCCn2cc(nn2)CO[C@H]1CN(C)C(=O)CCCN(C)C	none (no result: NR2E3 ag-1)
CC(C)CN1CN2CCc3ccccc3C2CS1(=O)=O (stereo not drawn)	none (no result: NR2E3 ag-1, NR2E3 ag-2, GalR3 antagonist)
O=C(Cn1sc2ccccc2c1=O)Nc1ccc(F)cc1	SMARCA2 activ 9.2 (no result: NR2E3 ag-1) | SMARCA2 conf 11 | GAL4-VP16 Luc inactive
Cc1sc2nc3c4ccccc4c(NCc4ccco4)nn3c(=O)c2c1C	SMARCA2 activ 13 | SMARCA2 conf 43 | GAL4-VP16 Luc 19
CCN1CCCC1CNC(=O)C(=O)Nc1ccccc1 (stereo not drawn)	SMARCA2 activ 11 | SMARCA2 conf inactive | GAL4-VP16 Luc 6.1
O=C(C=Cc1ccc(OCc2ccccc2)cc1)c1c(F)cccc1F	SMARCA2 activ 10 (no result: NR2E3 ag-1, NR2E3 ag-2) | SMARCA2 conf 9.9 | GAL4-VP16 Luc inactive
COc1ccc2nc3ccccc3[n+]([O-])c2c1	SMARCA2 activ 8.4 (no result: NR2E3 ag-1) | SMARCA2 conf inactive | GAL4-VP16 Luc 6.2
O=c1ccc(Cc2ccccn2)n[nH]1	SMARCA2 activ 9.5 | SMARCA2 conf inactive | GAL4-VP16 Luc inactive
Cc1cccc(NC(=O)COc2ccc(Br)cc2)n1	none
CCN(CC)CCNC(=O)c1ccc(NCN2C(=O)NC(c3ccccc3)(c3ccccc3)C2=O)cc1	SMARCA2 activ 8.0 (no result: NR2E3 ag-1, NR2E3 ag-2) | SMARCA2 conf inactive | GAL4-VP16 Luc inactive
COc1cc(C)ccc1OCc1cc(C(=O)N2CCN(C)C[C@@H]2c2ccccc2)no1	SMARCA2 activ 8.7 | SMARCA2 conf inactive | GAL4-VP16 Luc inactive
O=C1C(=Cc2cccs2)CCc2ccccc21	SMARCA2 activ 10 (no result: NR2E3 ag-1, NR2E3 ag-2) | SMARCA2 conf 8.2 | GAL4-VP16 Luc 7.0
CCOc1ccc(NC(=O)CSc2nccn2C)cc1	SMARCA2 activ 8.8 | SMARCA2 conf inactive | GAL4-VP16 Luc inactive
CCCc1ccc(OCc2ccc(C(=O)N3CCSCC3)o2)cc1	SMARCA2 activ 8.3 | SMARCA2 conf inactive | GAL4-VP16 Luc 7.4
N#Cc1c(NCCN)nc(-c2ccco2)c2c1CCCC2	SMARCA2 activ 9.7 | SMARCA2 conf 31 | GAL4-VP16 Luc inactive
COC(=O)c1sc(-c2ccc(Cl)cc2)cc1NC(=O)/C=C/C(=O)O	SMARCA2 activ 9.1 | SMARCA2 conf inactive | GAL4-VP16 Luc inactive
CCN1CCN(c2ccc(S(=O)(=O)N3CCOCC3)cc2NC(=O)c2cccc([N+](=O)[O-])c2)CC1	none (no result: NR2E3 ag-1)
O=C(NCCNc1ccccc1[N+](=O)[O-])c1cc(F)c(F)cc1Cl	SMARCA2 activ 14 | SMARCA2 conf inactive | GAL4-VP16 Luc 5.3
CC(=O)c1c(N2CCCC2)nc(=S)n(-c2ccccc2)c1C	none
C=CCN(CC=C)C(=S)NC(=O)c1ccc(-c2ccccc2)cc1	SMARCA2 activ 8.0 | SMARCA2 conf inactive | GAL4-VP16 Luc inactive
CCN(C(=O)C1CCCN(c2nnc(-n3cccc3)s2)C1)c1ccccc1C (stereo not drawn)	none (no result: NR2E3 ag-1, NR2E3 ag-2, GalR3 antagonist)
CCCN1CCS(=O)(=O)N(Cc2cn(Cc3ccccc3)nn2)C(C(=O)OC)C1 (stereo not drawn)	none (no result: NR2E3 ag-1, NR2E3 ag-2, GalR3 antagonist)
CN(CCOc1ccccc1)CC(=O)Nc1cccc(Br)c1	none
CCOC(=O)[C@]12CCCC=C1N(CCCOC)C(=O)[C@@H]2CC(=O)NCCc1ccccc1OC	none (no result: NR2E3 ag-1, NR2E3 ag-2, GalR3 antagonist)
COc1cccc(N2CCN(C(=O)CCn3nnc4ccccc43)CC2)c1	SMARCA2 activ 9.4 (no result: NR2E3 ag-1, NR2E3 ag-2, GalR3 antagonist) | SMARCA2 conf inactive | GAL4-VP16 Luc inactive
COc1ccccc1C(=O)N1CCCC(c2nc(-c3cccs3)no2)C1 (stereo not drawn)	none (no result: NR2E3 ag-1, NR2E3 ag-2, GalR3 antagonist)
CC(C)(C)c1ccc(OCc2ccc(C(=O)N3CCOCC3)o2)cc1	none
COC(=O)[C@]12C[C@H](CC(=O)N3CCOCC3)C(=O)N(Cc3ccco3)C1=C[C@H](C(C)C)O[C@@H]2C1CC1	SMARCA2 activ 9.6 (no result: NR2E3 ag-1, NR2E3 ag-2, GalR3 antagonist) | SMARCA2 conf inactive | GAL4-VP16 Luc inactive
CN(C)CCCNc1nc2sc3c(c2c(=O)n1CCc1ccccc1)CCCCC3	SMARCA2 activ 10.1 | SMARCA2 conf inactive | GAL4-VP16 Luc inactive
O=C1NCCCC1C(=O)N/N=C/c1ccccc1 (stereo not drawn)	SMARCA2 activ 8.8 | SMARCA2 conf inactive | GAL4-VP16 Luc inactive
COc1ccc(-n2c(COc3ccc(C)cc3)nnc2SCC(=O)Nc2ccc(S(=O)(=O)Nc3cc(C)nc(C)n3)cc2)cc1	none (no result: NR2E3 ag-1, NR2E3 ag-2, GalR3 antagonist)
N#Cc1ccccc1OCC(=O)Nc1ccc2c(c1)OCCO2	SMARCA2 activ 8.5 | SMARCA2 conf inactive | GAL4-VP16 Luc 6.3
O=C(CCc1ccccc1)N[C@H]1[C@H](OC(=O)c2cnccn2)CCC[C@@]12C(=O)N(Cc1ccccc1)c1ccccc12	none (no result: NR2E3 ag-1, NR2E3 ag-2, GalR3 antagonist)
COc1ccc2c(CCNC(=O)c3ccco3)c[nH]c2c1	SMARCA2 activ 9.6 | SMARCA2 conf inactive | GAL4-VP16 Luc inactive
CCCC/C=C1/[C@H](c2ccc(Cl)cc2)N(Cc2ccc3c(c2)OCO3)C2=N[C@H](c3ccccc3)CC(=O)N21	none (no result: NR2E3 ag-1, NR2E3 ag-2, GalR3 antagonist)
COc1ccc(-c2nnc(SCC(=O)c3cccs3)o2)cc1	none
O=c1c2ccc(F)cc2nc2sc(Nc3ccc4c(c3)CCC4)nn12	none (no result: SMARCA2 activ, NR2E3 ag-1, NR2E3 ag-2, GalR3 antagonist)
CC(COc1cccc(F)c1)CN1CCC(C(O)(c2ccccc2)c2ccccc2)CC1 (stereo not drawn)	none (no result: NR2E3 ag-1, NR2E3 ag-2, GalR3 antagonist)
O=C(NCc1cccnc1)c1cccs1	SMARCA2 activ 9.5 | SMARCA2 conf inactive | GAL4-VP16 Luc inactive
CCN(CC)CCn1c(NCc2nc3ccccc3n2Cc2ccccc2)nc2ccccc21	SMARCA2 activ 9.0 | SMARCA2 conf inactive | GAL4-VP16 Luc 5.5

Source: PubChem BioAssay
